According to PMC3426663 (Xenobiotica; the fate of foreign compounds in biological …, 2012):

How the values were obtained:
[1] = test system: human liver microsomes (HLMs); test: Identification of Ket and norKet metabolites in HLM incubates; assay type: in vitro ADME; conditions: HLMs 0.5 mg/ml; for metabolite found in HLM incubates of (R,S)-Ket: (R,S)-Ket 10 μM, Fig. 2A; for metabolite found in HLM incubates of (R,S)-norKet: (R,S)-norKet 10 μM, Fig. 2
expressed CYP2A6 = molecular target: T1, expressed CYP2A6 (Homo sapiens, UniProt P11509); test: Incubation with expressed CYP2A6; assay type: in vitro ADME; conditions: for Vmax: expressed CYP2A6 13 pmol, 37°C, 15 min; for depletion of substrate from the incubation mixture: expressed CYP2A6, data not shown
T1 sequence (P11509 1-494): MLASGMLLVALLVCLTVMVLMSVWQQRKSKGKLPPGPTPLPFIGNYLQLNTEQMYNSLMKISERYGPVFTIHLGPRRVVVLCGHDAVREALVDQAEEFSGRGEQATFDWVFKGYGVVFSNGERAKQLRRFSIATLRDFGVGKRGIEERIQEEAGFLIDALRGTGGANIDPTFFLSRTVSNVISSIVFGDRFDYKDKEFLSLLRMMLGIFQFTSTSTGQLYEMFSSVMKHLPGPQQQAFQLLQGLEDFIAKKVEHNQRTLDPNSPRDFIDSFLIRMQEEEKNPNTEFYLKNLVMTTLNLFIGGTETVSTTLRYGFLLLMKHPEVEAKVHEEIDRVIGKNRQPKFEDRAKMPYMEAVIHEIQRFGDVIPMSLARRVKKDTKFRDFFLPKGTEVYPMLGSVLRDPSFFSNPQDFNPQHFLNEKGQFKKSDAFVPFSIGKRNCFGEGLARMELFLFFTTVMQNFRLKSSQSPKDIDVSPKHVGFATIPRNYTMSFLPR

expressed CYP2B6 = molecular target: T2, expressed CYP2B6 (Homo sapiens, UniProt P20813); test: Incubation with expressed CYP2B6; assay type: in vitro ADME; conditions: for Vmax: expressed CYP2B6 13 pmol, 37°C, 15 min; for depletion of substrate from the incubation mixture: data not shown
T2 sequence (P20813 1-491): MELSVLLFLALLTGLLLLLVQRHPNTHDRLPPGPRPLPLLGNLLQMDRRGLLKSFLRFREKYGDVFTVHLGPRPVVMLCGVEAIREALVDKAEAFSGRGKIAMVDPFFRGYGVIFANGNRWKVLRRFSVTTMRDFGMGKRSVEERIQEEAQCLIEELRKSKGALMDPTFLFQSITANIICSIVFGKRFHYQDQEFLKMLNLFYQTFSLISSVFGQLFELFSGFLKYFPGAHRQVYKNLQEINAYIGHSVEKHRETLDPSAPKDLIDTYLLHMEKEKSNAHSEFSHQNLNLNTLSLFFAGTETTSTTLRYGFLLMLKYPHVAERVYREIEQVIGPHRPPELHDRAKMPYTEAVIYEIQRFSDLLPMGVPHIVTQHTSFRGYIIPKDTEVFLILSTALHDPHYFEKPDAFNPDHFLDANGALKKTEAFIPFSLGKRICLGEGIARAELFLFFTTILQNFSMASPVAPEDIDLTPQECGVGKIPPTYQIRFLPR

expressed CYP3A5 = expressed CYP3A5 (Homo sapiens, UniProt P20815); test: Incubation with expressed CYP3A5; assay type: in vitro ADME; conditions: expressed CYP3A5 13 pmol, 37°C, 15 min
[2] = test system: expressed human P450s (1A2, 2A6, 2B6, 2C8, 2C9, 2C19, 2D6, 2E1, 3A4, and 3A5); test: Incubation with panel of 10 expressed CYPs; assay type: in vitro ADME; conditions: for disappearance of substrate, other isoforms (no appreciable effect, cutoff): expressed isoforms other than CYP2A6, CYP2B6, CYP2C19
Summary of the method: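 Qualitative isoform screen. Baculovirus-insect cell-expressed human CYP1A2, 2A6, 2B6, 2C8, 2C9, 2C19, 2D6, 2E1, 3A4 or 3A5 with oxidoreductase (13–26 pmol) was incubated at 37°C with 10 μM (R)- or (S)-ketamine, or (R,S)-, (R)- or (S)-norketamine. The NADPH-generating system contained NADP, glucose 6-phosphate, MgCl2 and glucose-6-phosphate dehydrogenase. Ketamine incubations ran 15 min. Products measured by LC/MS/MS.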

[3] = BPD patients 3 days after dosing of (R,S)-Ket; ref Zhao et al., 2012; cited from earlier work
expressed CYP2C19 = expressed CYP2C19 (Homo sapiens, UniProt P33261); test: Incubation with expressed CYP2C19; assay type: in vitro ADME; conditions: data not shown
[4] = formation of metabolite from (R)-norKet
[5] = formation of metabolite from (S)-norKet

Sequence of expressed CYP3A5 (P20815 whole entry, canonical isoform): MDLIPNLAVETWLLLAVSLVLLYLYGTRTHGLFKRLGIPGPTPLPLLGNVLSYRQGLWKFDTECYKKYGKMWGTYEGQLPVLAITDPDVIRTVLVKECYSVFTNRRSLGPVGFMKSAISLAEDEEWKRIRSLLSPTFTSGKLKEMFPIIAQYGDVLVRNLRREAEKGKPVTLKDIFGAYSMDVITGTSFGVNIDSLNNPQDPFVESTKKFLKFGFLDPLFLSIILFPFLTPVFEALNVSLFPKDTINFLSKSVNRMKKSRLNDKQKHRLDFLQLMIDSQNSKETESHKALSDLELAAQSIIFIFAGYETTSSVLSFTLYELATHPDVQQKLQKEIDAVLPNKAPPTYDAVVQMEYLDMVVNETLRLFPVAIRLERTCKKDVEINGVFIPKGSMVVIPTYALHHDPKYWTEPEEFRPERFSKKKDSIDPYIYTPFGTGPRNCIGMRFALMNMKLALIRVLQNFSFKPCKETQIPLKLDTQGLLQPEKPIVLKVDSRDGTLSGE
Sequence of expressed CYP2C19 (P33261 whole entry): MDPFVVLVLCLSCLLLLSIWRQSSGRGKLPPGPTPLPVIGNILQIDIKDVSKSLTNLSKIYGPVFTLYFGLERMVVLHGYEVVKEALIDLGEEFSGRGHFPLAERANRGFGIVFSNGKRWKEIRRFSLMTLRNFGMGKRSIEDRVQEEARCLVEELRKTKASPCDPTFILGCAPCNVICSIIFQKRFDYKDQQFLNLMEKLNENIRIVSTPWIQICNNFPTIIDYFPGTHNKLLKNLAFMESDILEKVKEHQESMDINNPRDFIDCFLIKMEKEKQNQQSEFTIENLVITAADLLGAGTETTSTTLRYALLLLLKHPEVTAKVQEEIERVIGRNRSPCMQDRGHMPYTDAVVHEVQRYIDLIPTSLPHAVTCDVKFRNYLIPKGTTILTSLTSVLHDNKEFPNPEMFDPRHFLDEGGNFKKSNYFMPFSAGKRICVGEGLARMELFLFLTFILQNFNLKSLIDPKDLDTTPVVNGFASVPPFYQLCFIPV

| SMILES | metabolite found in HLM incubates of (R,S)-Ket [1] | metabolite found in HLM incubates of (R,S)-norKet [1] | Vmax (expressed CYP2A6; [4]) [pmol/min/pmol P450] | Vmax (expressed CYP2A6; [5]) [pmol/min/pmol P450] | Vmax (expressed CYP2B6; [4]) [pmol/min/pmol P450] | Vmax (expressed CYP2B6; [5]) [pmol/min/pmol P450] | Vmax (expressed CYP3A5; [4]) [pmol/min/pmol P450] | Vmax (expressed CYP3A5; [5]) [pmol/min/pmol P450] | further results |
| --- | --- | --- | --- | --- | --- | --- | --- | --- | --- |
| NC1(c2ccccc2Cl)CCC(O)CC1=O [4c, (2S,5S;2R,5R)-HNK] | significant concentrations | significant concentrations | 1.25 | 1.48 | 16.72 | 16.3 | 0.038 | 0.30 | – |
| CNC1(c2ccccc2Cl)CCCC(O)C1=O (single isomer, unassigned) [5a] | significant concentrations | – | – | – | – | – | – | – | decrease of substrate concentration in the incubates (expressed CYP2B6; substrate 5a, incubates containing CYP2B6): 42.5% |
| NC1(c2ccccc2Cl)CC(O)CCC1=O [4e, (2S,4R;2R,4S)-HNK] | trace amounts | trace amounts | – | – | – | – | 0.087 | 3.14 | – |
| NC1(c2ccccc2Cl)CCCC(O)C1=O [4b, (2S,6R;2R,6S)-HNK] | significant concentrations | not detected | – | – | – | – | – | – | generation from (S)- or (R)-norKet by any of the expressed CYPs ([2]; 10 expressed CYPs): not generated |
| NC1(c2ccccc2Cl)CCC=CC1=O (stereo not shown) [DHNK, 5,6-dehydronorketamine] | significant concentrations | significant concentrations | 0.98 | 0.92 | 13.0 | 7.61 | 0.079 | 1.96 | plasma concentration [3]: > 8 ng/mL |
| N[C@@]1(c2ccccc2Cl)CCCCC1=O [(R)-norKet] | – | – | – | – | – | – | – | – | depletion of substrate from the incubation mixture (expressed CYP2C19): 35.0%; depletion of substrate from the incubation mixture (expressed CYP2A6): 34.5%; depletion of substrate from the incubation mixture (expressed CYP2B6; expressed CYP2B6): 47.8%; disappearance of substrate, other isoforms (no appreciable effect, cutoff) ([2]; data not shown): < 24% |
| NC1(c2ccccc2Cl)CCCCC1=O (racemic) [(R,S)-norKet, norketamine] | significant concentrations | – | – | – | – | – | – | – | – |
| NC1(c2ccccc2Cl)CCC(O)CC1=O [4f, (2S,5R;2R,5S)-HNK] | significant concentrations | significant concentrations | 0.44 | 0.33 | 3.98 | 0.30 | 1.69 | 5.71 | Clint for formation from (R)-norKet relative to (S)-norKet (expressed CYP2B6; enzyme not given, Table 5, fits CYP2B6): ~ 10 fold |
| NC1(c2ccccc2Cl)CC(O)CCC1=O [4d, (2S,4S;2R,4R)-HNK] | trace amounts | trace amounts | 1.28 | 4.67 | 0.78 | 3.34 | 0.029 | 0.20 | – |
| NC1(c2ccccc2Cl)CCCC(O)C1=O [4a, (2S,6S;2R,6R)-HNK] | significant concentrations | significant concentrations | 8.18 | 3.9 | 0.76 | 0.56 | 0.29 | 3.87 | N-demethylated metabolite formed (highest rate) (expressed CYP2B6; substrate 5a, expressed CYP2B6): 201.6 ng/mL; metabolite formation by other CYPs ([2]; substrate 5a, expressed CYPs other than CYP2B6, data not shown): < 13 ng/mL; plasma concentration [3]: > 8 ng/mL |
| CNC1(c2ccccc2Cl)CCCC(O)C1=O (single isomer, unassigned) [5b] | significant concentrations | – | – | – | – | – | – | – | – |
| N[C@]1(c2ccccc2Cl)CCCCC1=O [(S)-norKet] | – | – | – | – | – | – | – | – | depletion of substrate from the incubation mixture (expressed CYP2C19): 27.3%; depletion of substrate from the incubation mixture (expressed CYP2A6): 41.0%; depletion of substrate from the incubation mixture (expressed CYP2B6; expressed CYP2B6): 41.6%; disappearance of substrate, other isoforms (no appreciable effect, cutoff) ([2]; data not shown): < 24% |
